Measured values: article PMC5049450 (Journal of Clinical Pharmacology, 2015)
Like-named read-outs stand apart in the source and are kept apart here.

Legend:
[1] = type: in vivo, human; set-up: AUC∞, unbound buparlisib GMR (90%CI) / Cmax, total buparlisib GMR (90%CI) / Cmax, unbound buparlisib GMR (90%CI): unit not given beside the values; conditions: for increase in Cmax compared with normal hepatic function / increase in buparlisib exposure (AUC∞) compared with normal hepatic function: total buparlisib
How it was run: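 After a single oral dose following an overnight fast, K3EDTA blood was drawn predose and at 0.5–336 h. Samples were centrifuged at 1500 g for 10 min at 3–5 °C and plasma stored at –70 °C. Plasma levels were measured by validated LC-MS/MS after solid-phase extraction with a stable-labelled internal standard. Parameters were derived by noncompartmental analysis and compared by ANOVA of log-transformed values, with hepatic function as the fixed effect.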

Safety assessment = type: in vivo, human
How it was run: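 Noncancer Child–Pugh mild, moderate or severe hepatic impairment subjects (6 per group) and 13 healthy controls received one oral test-compound dose after an overnight fast. Safety was monitored throughout through adverse events, clinical laboratory tests, ECGs and physical examinations. Adverse events were graded by NCI-CTCAE v4.03 and relationship to drug was recorded. Safety follow-up was on day 31.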

CYP3A = conditions: phase‐1 oxidative metabolism; cited from earlier work
[2] = healthy volunteers, cited from earlier work
[3] = rats; cited from earlier work
plasma protein = conditions: across species; independent of drug concentration; cited from earlier work
[4] = patients with advanced solid tumors, cited from earlier work
[5] = cited from earlier work
[6] = increased solubility at low pH; cited from earlier work
[7] = cited from earlier work; remark: listed apart in the source
[8] = linear regression, severe hepatic impairment relative to control group (1.6 vs 1.0), not statistically significant
[9] = linear regression, severe hepatic impairment relative to control group (29.7 g/L vs 45.2 g/L), not statistically significant
[10] = mild hepatic impairment versus normal hepatic function group, 30 mg
[11] = moderate hepatic impairment versus normal hepatic function group, 30 mg
[12] = moderate‐hepatic‐function group
[13] = coadministration with ritonavir

## Nc1cc(C(F)(F)F)c(-c2cc(N3CCOCC3)nc(N3CCOCC3)n2)cn1 [buparlisib]
[1]; human, plasma, po, 30 mg, AUC∞, geometric mean (CV%), single oral 30 mg, fasted, normal hepatic function (n = 13)
  AUC(0-inf): 6010 ng·h/mL
[1]; human, plasma, po, 30 mg, Cmax, geometric mean (CV%), single oral 30 mg, fasted, normal hepatic function (n = 13)
  Cmax: 221 ng/mL
[1]; human, plasma, po, 30 mg, T1/2, geometric mean (CV%), single oral 30 mg, fasted, normal hepatic function (n = 13)
  half-life: 53 h
[1]; human, plasma, po, 30 mg, Tmax, median (range), single oral 30 mg, fasted, normal hepatic function (n = 13)
  Tmax: 1 h
[1]; human, plasma, po, 30 mg, Vz/F, geometric mean (CV%), single oral 30 mg, fasted, normal hepatic function (n = 13)
  Vd/F: 381 L
[1]; [8]
  increase in AUC∞ associated with higher (52%) INR: 15%
  increase in Cmax associated with higher (52%) INR: 11%
[1]; [9]
  increase in AUC∞ associated with lower (34%) baseline albumin level: 26%
  increase in Cmax associated with lower (34%) baseline albumin level: 15%
[1]; [10]
  AUC∞, unbound buparlisib GMR (90%CI): 1.17 (0.84, 1.64)
  Cmax, total buparlisib GMR (90%CI): 1.26 (1.00, 1.58)
  Cmax, unbound buparlisib GMR (90%CI): 1.28 (0.99, 1.64)
[1]; mild hepatic impairment
  increase in Cmax compared with normal hepatic function: 26%
  increase in buparlisib exposure (AUC∞) compared with normal hepatic function: 16%
[1]; [11]
  AUC∞, unbound buparlisib GMR (90%CI): 1.18 (0.84, 1.65)
  Cmax, total buparlisib GMR (90%CI): 1.08 (0.87, 1.36)
  Cmax, unbound buparlisib GMR (90%CI): 1.12 (0.87, 1.44)
[1]; moderate hepatic impairment
  increase in Cmax compared with normal hepatic function: 8%
  increase in buparlisib exposure (AUC∞) compared with normal hepatic function: 14%
[1]; severe hepatic impairment versus normal hepatic function group, 30 mg
  Cmax, total buparlisib GMR (90%CI): 1.45 (1.15, 1.81)
[1]; severe hepatic impairment
  increase in Cmax compared with normal hepatic function: 45%
  increase in buparlisib exposure (AUC∞) compared with normal hepatic function: 20%
[1]; single oral 30 mg, fasted, mild hepatic impairment, Child–Pugh A (n = 6)
  CL/F, geometric mean (CV%): 4.3 (46) L/h
[1]; single oral 30 mg, fasted, moderate hepatic impairment, Child–Pugh B (n = 6)
  CL/F, geometric mean (CV%): 4.4 (62) L/h
[1]; single oral 30 mg, fasted, normal hepatic function (n = 13)
  CL/F, geometric mean (CV%): 5.0 (37) L/h
[1]; single oral 30 mg, fasted, severe hepatic impairment, Child–Pugh C (n = 6)
  CL/F, geometric mean (CV%): 4.2 (41) L/h
[1]; single oral 30 mg, subjects with or without hepatic impairment
  secondary absorption peak, time postdose: approximately 24 hours
Safety assessment; all subjects
  subjects with QTcF >450 milliseconds: Eight subjects
  subjects with QTcF increase of >30 milliseconds from baseline: Six subjects
Safety assessment; mild‐hepatic‐function group
  subjects with QTcF increase of >30 milliseconds from baseline: 2
Safety assessment; moderate hepatic impairment, grade‐1 prolonged QTcF, grade‐1 hypertension
  subjects reporting treatment‐related AEs: 2 subjects
Safety assessment; [12]
  subjects with QTcF >450 milliseconds: 4
  subjects with QTcF increase of >30 milliseconds from baseline: 2
Safety assessment; normal hepatic function, grade‐1 dizziness, grade‐1 dermatitis acneiform
  subjects reporting treatment‐related AEs: 2 subjects
Safety assessment; normal‐hepatic‐function group
  subjects with QTcF increase of >30 milliseconds from baseline: 2
Safety assessment; severe hepatic impairment, grade‐2 thrombocytopenia
  subjects reporting treatment‐related AEs: 1 subject
Safety assessment; severe‐hepatic‐function group
  subjects with QTcF >450 milliseconds: 4
Safety assessment; single oral 30 mg, all subjects (N = 31)
  deaths during the study: no deaths
Safety assessment; single oral 30‐mg dose, subjects with and without hepatic impairment
  tolerability: well tolerated
CYP3A
  estimated fraction metabolized by CYP3A: > 0.9
[2]; buparlisib with ritonavir
  apparent clearance: 3.27 L/h
  elimination half‐life (T1/2): 71.6 h
[2]; buparlisib without ritonavir
  apparent clearance: 5.37 L/h
  elimination half‐life (T1/2): 53.3 h
[2]; [13]
  increase in Cmax geometric mean ratio: 19%
  increase in buparlisib exposure (AUC∞): 73%
[3]
  dose eliminated renally: 20–30%
Plasma protein
  plasma protein binding: 79–85%
[4]; following multiple doses
  increases in Cmax and AUC0–24 with dose: approximately dose‐proportional
[4]
  time of maximum plasma concentrations postdose: 1 to 4 h
[5]
  permeability: highly permeable
[6]
  solubility: soluble
[7]
  maximum tolerated dose: 100 mg/day
